The source made the active and inactive calls. The calls are words filed in the database; no cut-off is given here.
Experiments:
[1] = tested on: Tick-borne encephalitis virus; test: Antiviral activity against […] Absettarov infected in PEK cells assessed as inhibition of viral reproduction at 50 uM preincubated with virus for 1 hr followed by addition to PEK cells measured after 1 hr by gentian violet staining based plaque reduction assay relative to control; assay type: functional
[2] = tested on: Tick-borne encephalitis virus; test: Antiviral activity against […] Absettarov infected in PEK cells assessed as inhibition of viral reproduction preincubated with virus for 1 hr followed by addition to PEK cells measured after 1 hr by gentian violet staining based plaque reduction assay; assay type: functional, cell-based
[3] = Cytotoxicity against PEK cells after 24 hrs; assay type: cell-based, Sus scrofa; settings: pig
Outline: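 PEK (porcine embryo kidney) cells were exposed to compound at 50 μM for 24 h and examined for cytotoxicity.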

[4] = Cytotoxicity against PEK cells after 7 days; assay type: cell-based, Sus scrofa; settings: pig

Compound: C=CCC#CCNc1ncnc2c1ncn2[C@@H]1O[C@H](CO)[C@@H](O)[C@H]1O
- inhibition [1]: inactive
- EC50 [2]: > 50 µM

Compound: O=C(Nc1nc2c(ncn2[C@@H]2O[C@H](CO)[C@@H](O)[C@H]2O)c(=O)[nH]1)c1ccccc1
- inhibition [1]: inactive
- EC50 [2]: > 50 µM

Compound: C[n+]1cn([C@@H]2O[C@H](CO)[C@@H](O)[C@H]2O)c2nc(N)nc([O-])c21
- inhibition [1]: inactive
- EC50 [2]: > 50 µM

Compound: OC[C@H]1O[C@@H](n2cnc3c(NC4CCCCC4)ncnc32)[C@H](O)[C@@H]1O
- inhibition [1]: inactive
- EC50 [2]: > 50 µM

Compound: CC(C)=CCC/C(C)=C\CNc1ncnc2c1ncn2[C@@H]1O[C@H](CO)[C@@H](O)[C@H]1O
- inhibition [1]: inactive
- EC50 [2]: > 50 µM

Compound: CC(C)=CCC/C(C)=C/CNc1ncnc2c1ncn2[C@@H]1O[C@H](CO)[C@@H](O)[C@H]1O
- inhibition [1]: inactive
- EC50 [2]: > 50 µM

Compound: OC[C@H]1O[C@@H](n2cnc3c(NCC#Cc4ccccc4)ncnc32)[C@H](O)[C@@H]1O
- inhibition [1]: inactive
- EC50 [2]: > 48 µM

Compound: CC(C)C(=O)Nc1nc2c(ncn2[C@@H]2O[C@H](CO)[C@@H](O)[C@H]2O)c(=O)[nH]1
- inhibition [1]: inactive
- EC50 [2]: > 50 µM

Compound: Cc1cn([C@@H]2O[C@H](CO)[C@@](C)(O)[C@H]2O)c(=O)[nH]c1=O
- inhibition [1]: inactive
- EC50 [2]: > 50 µM

Compound: C#CCNc1ncnc2c1ncn2[C@@H]1O[C@H](CO)[C@@H](O)[C@H]1O
- inhibition [1]: inactive
- EC50 [2]: > 50 µM

Compound: C[C@@]1(O)[C@@H](CO)O[C@@H](n2cnc3c(=O)[nH]c(N)nc32)[C@@H]1O
- inhibition [1]: inactive
- EC50 [2]: > 50 µM

Compound: CC(C)[Si](OC[C@H]1O[C@@H](n2cnc3c(NCc4ccccc4)ncnc32)[C@H](O)[C@@H]1O)(C(C)C)C(C)C
- inhibition at 50 µM [1]: 50%
- EC50 [2]: 5 µM
- CC50 at 24 h [3]: > 50 µM
- CC50 at 168 h [4]: > 50 µM

Compound: c1ccc(CNc2ncnc3[nH]cnc23)cc1 [6-BENZYLAMINOPURINE]
- inhibition [1]: inactive
- EC50 [2]: > 50 µM

Compound: OC[C@H]1O[C@@H](n2cnc3c(NCc4c5ccccc5cc5ccccc45)ncnc32)[C@H](O)[C@@H]1O
- inhibition at 50 µM [1]: 50%
- EC50 [2]: 15 µM
- CC50 at 24 h [3]: > 50 µM
- CC50 at 168 h [4]: > 50 µM

Compound: C[C@@]1(O)[C@@H](CO)O[C@@H](n2ccc(N)nc2=O)[C@@H]1O
- inhibition [1]: inactive
- EC50 [2]: > 50 µM

Compound: C=C(C)[C@@H]1CC=C(CNc2ncnc3c2ncn3[C@@H]2O[C@H](CO)[C@@H](O)[C@H]2O)CC1
- inhibition [1]: inactive
- EC50 [2]: > 50 µM

Compound: O[C@@H]1[C@H](O)[C@@H](COC(c2ccccc2)(c2ccccc2)c2ccccc2)O[C@H]1n1cnc2c(NCc3ccccc3)ncnc21
- inhibition at 50 µM [1]: 50%
- EC50 [2]: 2 µM
- CC50 at 24 h [3]: > 50 µM
- CC50 at 168 h [4]: 9 µM

Compound: OC[C@H]1O[C@@H](n2cnc3c(NC(c4ccccc4)(c4ccccc4)c4ccccc4)ncnc32)[C@H](O)[C@@H]1O
- inhibition [1]: inactive
- EC50 [2]: > 50 µM

Compound: OC[C@H]1O[C@@H](n2cnc3c(NCc4ccco4)ncnc32)[C@H](O)[C@@H]1O [KINETIN RIBOSIDE]
- inhibition [1]: inactive
- EC50 [2]: > 50 µM

Compound: OC[C@H]1O[C@@H](n2cnc3c(NCc4ccc5ccc6cccc7ccc4c5c67)ncnc32)[C@H](O)[C@@H]1O
- inhibition at 50 µM [1]: 50%
- EC50 [2]: 6 µM
- CC50 at 24 h [3]: > 50 µM
- CC50 at 168 h [4]: 9 µM

Compound: CC1(C)[C@H]2CC=C(CNc3ncnc4c3ncn4[C@@H]3O[C@H](CO)[C@@H](O)[C@H]3O)[C@@H]1C2
- inhibition [1]: inactive
- EC50 [2]: > 50 µM

Compound: OC[C@H]1O[C@@H](n2cnc3c(NCc4ccc5ccccc5c4)ncnc32)[C@H](O)[C@@H]1O
- inhibition [1]: inactive
- EC50 [2]: > 50 µM

Compound: CNc1ncnc2c1ncn2[C@@H]1O[C@H](CO)[C@@H](O)[C@H]1O
- inhibition [1]: inactive
- EC50 [2]: > 50 µM

Compound: CC(C)=CCNc1ncnc2c1ncn2[C@@H]1O[C@H](CO)[C@@H](O)[C@H]1O [RIBOPRINE]
- inhibition [1]: inactive
- EC50 [2]: > 50 µM

Compound: c1ccc(CNc2ncnc3nc[nH]c23)cc1 [6-BENZYLAMINOPURINE]
- CC50 at 24 h [3]: > 50 µM
- CC50 at 168 h [4]: > 50 µM

Compound: OC[C@H]1O[C@@H](n2cnc3c(NC/C=C/c4ccccc4)ncnc32)[C@H](O)[C@@H]1O
- inhibition [1]: inactive
- EC50 [2]: > 50 µM

Compound: O=C(Nc1ccn(C2O[C@H](CO)[C@@H](O)[C@H]2O)c(=O)n1)c1ccccc1 (stereo partly specified)
- inhibition [1]: inactive
- EC50 [2]: > 50 µM

Compound: OC/C=C\CNc1ncnc2c1ncn2[C@@H]1O[C@H](CO)[C@@H](O)[C@H]1O
- inhibition [1]: inactive
- EC50 [2]: > 50 µM

Compound: OC[C@H]1O[C@@H](n2cnc3c(NCc4ccccc4)ncnc32)[C@H](O)[C@@H]1O [N6-BENZYLADENOSINE]
- inhibition [1]: inactive
- EC50 [2]: > 50 µM
- CC50 at 24 h [3]: > 50 µM
- CC50 at 168 h [4]: > 50 µM

Compound: C[C@@]1(O)[C@@H](CO)O[C@@H](n2ccc(=O)[nH]c2=O)[C@@H]1O
- inhibition [1]: inactive
- EC50 [2]: > 50 µM

Compound: CC(C)(C)[Si](C)(C)OC[C@H]1O[C@@H](n2cnc3c(NCc4ccccc4)ncnc32)[C@H](O)[C@@H]1O
- inhibition at 50 µM [1]: 50%
- EC50 [2]: 20 µM
- CC50 at 24 h [3]: > 50 µM
- CC50 at 168 h [4]: > 50 µM

Compound: Cn1cnc2c(ncn2[C@@H]2O[C@H](CO)[C@@H](O)[C@H]2O)c1=N
- inhibition [1]: inactive
- EC50 [2]: > 50 µM
